From publication PMC6583924 (European journal of medicinal chemistry, 2017)

How the values were obtained:
[1] = target: (h)V1a (Homo sapiens, UniProt P37288); assay: In vitro V1a binding assay; details: for inhibition at 0.01 µM: read-out: % Binding inhibition (10^−8M); for inhibition at 0.001 µM: read-out: % Binding inhibition (10^−9M); for V1a binding affinity (in words): structure-activity discussion of Tables 1 and 2
Procedure, shortened: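 [3H]AVP (0.3 nM; KD 0.5 nM) competition binding on human recombinant V1a expressed in CHO cells, 60 min at RT. Nonspecific binding was defined with 1 µM AVP. Test compounds were run at selected concentrations, two independent experiments each in duplicate, with % binding inhibition recorded. IC50 came from a one-site sigmoidal variable-slope fit; Ki was calculated by Cheng–Prusoff.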

[2] = Lipophilicity logD7,4; type: physicochemical; details: pH 7.4
[3] = target: V2; details: read-out: Ki V2; cited from earlier work
[4] = system: CD-1 mouse brain; assay: Effect of anesthetics on radiotracer brain uptake in CD-1 mice; type: in vivo; details: anesthetic ip 80 mg/kg, 30 min prior the radiotracer; 30 min after radiotracer

Sequence of (h)V1a (P37288 whole entry): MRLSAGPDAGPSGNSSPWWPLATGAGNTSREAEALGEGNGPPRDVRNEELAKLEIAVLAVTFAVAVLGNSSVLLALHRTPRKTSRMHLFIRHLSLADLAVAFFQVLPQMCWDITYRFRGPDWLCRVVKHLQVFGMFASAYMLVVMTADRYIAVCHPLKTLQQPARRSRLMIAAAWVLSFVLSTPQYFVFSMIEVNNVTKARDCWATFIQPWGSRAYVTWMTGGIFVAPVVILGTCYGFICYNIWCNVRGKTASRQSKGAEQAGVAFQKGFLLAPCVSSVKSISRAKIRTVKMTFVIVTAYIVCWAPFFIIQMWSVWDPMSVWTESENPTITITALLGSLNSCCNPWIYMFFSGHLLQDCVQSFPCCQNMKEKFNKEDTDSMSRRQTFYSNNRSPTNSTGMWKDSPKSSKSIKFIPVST

| Structure (SMILES) | inhibition at 0.01 µM [1] | inhibition at 0.001 µM [1] | V1a binding affinity (in words) [1] | logD [2] | Ki [1] | Ki [3] | Effect on radiotracer brain uptake [4] |
| --- | --- | --- | --- | --- | --- | --- | --- |
| CC1(C)CC2CC(C)(CN2C(=O)c2ccc(-c3c[nH]c4ccccc34)cc2F)C1 (centres unmarked) [6b, (2-Fluoro-4-(1H-Indol-3-yl)phenyl)(1,3,3-trimethyl-6-aza-bicyclo[3.2.1]octan-6-yl)methanone] | 77.1% | 33.4% | lower binding affinity compared to the lead 1 | 4.8 |  |  |  |
| CC1(C)CC2CC(C)(CN2C(=O)c2ccc(-c3c[nH]c4ccccc34)c(OCCF)c2)C1 (centres unmarked) [6c, (3-(2fluoroethoxy)-4-(1H-indol-3-yl)phenyl)(1,3,3-trimethyl-6-aza-bicyclo[3.2.1]octan-6yl)methanone] | 92.6% | 45.1% | high binding affinity | 4.9 |  |  |  |
| COc1cc(C(=O)N2CC3(C)CC2CC(C)(C)C3)ccc1-c1ccc(F)nc1 (centres unmarked) [8a, (4-(6Fluoropyridin-3-yl)-3-methoxyphenyl)(1,3,3-trimethyl-6-aza-bicyclo[3.2.1]octan-6yl)methanone] | 33.9% | 2.9% | lower binding affinity compared to the lead 1 | 3.9 |  |  |  |
| COc1cc(C(=O)N2CC3(C)CC2CC(C)(C)C3)ccc1-c1cccnc1F (centres unmarked) [8b, (4-(2Fluoropyridin-3-yl)-3-methoxyphenyl)(1,3,3-trimethyl-6-aza-bicyclo[3.2.1]octan-6yl)methanone] | 16% | 9.7% | lower binding affinity compared to the lead 1 | 4 |  |  |  |
| COc1cc(C(=O)N2CC3(C)CC2CC(C)(C)C3)ccc1-c1cn(C)c2ccccc12 (centres unmarked) [8c, (3Methoxy-4-(1-methyl-1H-indol-3-yl)phenyl)(1,3,3-trimethyl-6-aza-bicyclo[3.2.1]octan-6yl)methanone] | 18.7% | 1.8% | decrease in binding affinity | 6 |  |  |  |
| COc1cc(C(=O)N2CC3(C)CC2CC(C)(C)C3)ccc1-c1c[nH]c2ncccc12 (centres unmarked) [8d, (3Methoxy-4-(1H-pyrrolo[2,3-b]pyridin-3-yl)phenyl)(1,3,3-trimethyl-6-aza-bicyclo[3.2.1]octan-6yl)methanone] | 28.7% | 4.4% |  | 2.9 |  |  |  |
| COc1cc(C(=O)N2CC3(C)CC2CC(C)(C)C3)ccc1-c1c[nH]c2cnccc12 (centres unmarked) [8e, (3Methoxy-4-(1H-pyrrolo[2,3-c]pyridin-3-yl)phenyl)(1,3,3-trimethyl-6-aza-bicyclo[3.2.1]octan-6yl)methanone] | 44.2% | -4.7% |  | 3.5 |  |  |  |
| COc1cc(C(=O)N2CC3(C)CC2CC(C)(C)C3)ccc1-c1c[nH]c2ccncc12 (centres unmarked) [8f, (3Methoxy-4-(1H-pyrrolo[3,2-c]pyridin-3-yl)phenyl)(1,3,3-trimethyl-6-aza-bicyclo[3.2.1]octan-6yl)methanone] | 39.5% | 5.2% |  | 2.8 |  |  |  |
| Cc1ccccc1-c1ccc(C(=O)N2CC3(C)CC2CC(C)(C)C3)cc1 (centres unmarked) [8g, (2’-Methylbiphenyl-4-yl)(1,3,3-trimethyl-6-aza-bicyclo[3.2.1]octan-6-yl)methanone] | 84.3% | 23.7% | good binding affinity | 5 |  |  |  |
| Cc1cnccc1-c1ccc(C(=O)N2CC3(C)CC2CC(C)(C)C3)cc1 (centres unmarked) [8h, (4-(3-Methylpyridin-4-yl)phenyl)(1,3,3-trimethyl-6-aza-bicyclo[3.2.1]octan-6-yl)methanone] | 28.9% | 10.5% |  | 4.4 |  |  |  |
| Cc1ccncc1-c1ccc(C(=O)N2CC3(C)CC2CC(C)(C)C3)cc1 (centres unmarked) [8i, (4-(4-Methylpyridin-3-yl)phenyl)(1,3,3-trimethyl-6-aza-bicyclo[3.2.1]octan-6-yl)methanone] | 43.9% | 12.8% |  | 4.4 |  |  |  |
| Cc1ncccc1-c1ccc(C(=O)N2CC3(C)CC2CC(C)(C)C3)cc1 (centres unmarked) [8j, (4-(2-Methylpyridin-3-yl)phenyl)(1,3,3-trimethyl-6-aza-bicyclo[3.2.1]octan-6-yl)methanone] | 18.2% | -6.6% |  | 4.4 |  |  |  |
| Cc1ccccc1-c1ccc(C(=O)N2CC3(C)CC2CC(C)(C)C3)c(F)c1 (centres unmarked) [8k, (3-Fluoro-6’-methylbiphenyl-4-yl)(1,3,3-trimethyl-6-aza-bicyclo[3.2.1]octan-6-yl)methanone] | 81.2% | 22.8% | good binding affinity | 5.8 |  |  |  |
| Cc1ccncc1-c1ccc(C(=O)N2CC3(C)CC2CC(C)(C)C3)c(F)c1 (centres unmarked) [8l, (2Fluoro-4-(4-methylpyridin-3-yl)phenyl)(1,3,3-trimethyl-6-aza-bicyclo[3.2.1]octan-6yl)methanone] | 19.8% | 2.4% | poor V1a binding affinity | 4.5 |  |  |  |
| COc1cc(C(=O)N2CCN(C)CC2)ccc1-c1c[nH]c2ccccc12 [13a, (4-(1H-Indol-3-yl)-3-methoxyphenyl)(4-methylpiperazin-1-yl)methanone] | 4.7% | 15.7% |  | 0.7 |  |  |  |
| COc1cc(C(=O)N2CCC(F)(F)CC2)ccc1-c1c[nH]c2ccccc12 [13b, (4-(1H-Indol-3-yl)-3-methoxyphenyl)(4,4-difluoropiperidin-1-yl)methanone] | 9% | 13.7% |  | 1.6 |  |  |  |
| COc1cc(C(=O)N2CCCN(C)CC2)ccc1-c1c[nH]c2ccccc12 [13c, (4-(1H-Indol-3-yl)-3-methoxyphenyl)(4-methyl-1,4-diazepan-1-yl)methanone] | 6.2% | 5.7% |  | 0.2 |  |  |  |
| COc1cc(C(=O)NC23CC4CC(CC(C4)C2)C3)ccc1-c1c[nH]c2ccccc12 [13d, N-Adamantan-1-yl-4-(1H-indol-3-yl)-3-methoxybenzamide] | 4.8% | 7.4% |  | 5.8 |  |  |  |
| COc1cc(C(=O)Nc2ccc(F)cc2)ccc1-c1c[nH]c2ccccc12 [13e, N-(4-Fluorophenyl)-4-(1H-indol-3-yl)-3-methoxybenzamide] | 4.6% | 5% |  | 3.2 |  |  |  |
| COc1cc(C(=O)N2C[C@]3(C)C[C@H]2CC(C)(C)C3)ccc1-c1c[nH]c2ccccc12 [(1S,5R)-1, (4-(1Hindol-3-yl)-3-methoxyphenyl)((1S,5R)-1,3,3-trimethyl-6-azabicyclo[3.2.1]octan-6-yl)methanone] | 87.9% | 51.4% |  | 4.7 | 0.00066 µM | 0.6 µM |  |
| CNC1(c2ccccc2Cl)CCCCC1=O (centres unmarked) [Ketamine] |  |  |  |  |  |  | did not significantly change |
